Results from ChEMBL document CHEMBL4842350, “Discovery of a Novel Bromodomain and Extra Terminal Domain (BET) Protein Inhibitor, I-BET282E, Suitable for Clinical Progression” (J Med Chem, 2021).

Experiments:
[1] = Cmax in Wistar Han rat at 1 mg/kg, po measured upto 24 hrs by HPLC-MS/MS analysis; format: ADME, organism-based; set-up: route oral, dose 1 mg/kg, time <=24; settings: in vivo
Outline: (§1)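 Oral suspension in 1% (w/v) hydroxypropylmethyl cellulose in water; male rats (n = 3) and male dogs (n = 4). AUC taken from 0 h to last quantifiable time point; Cmax is maximum observed plasma concentration; Tmax reported as median. Mean ± SD.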

[2] = Volume of distribution at steady state in Wistar Han rat at 1 mg/kg/hr, iv measured upto 26 hrs by LC-MS/MS analysis; format: ADME, organism-based; settings: in vivo, read-out: Vdss
[3] = biological target: T1, Bromodomain-containing protein 4 (Homo sapiens, UniProt O60885); experiment: Inhibition of BRD4 in human whole blood assessed as reduction in LPS-induced IL-6 secretion preincubated for 30 mins followed by LPS stimulation and measured after 24 hrs by MSD assay; format: tissue-based
[4] = biological target: CREB-binding protein (Homo sapiens) (UniProt Q92793); experiment: Binding affinity to CBP (unknown origin) assessed as change in melting temperature
Sequence of CREB-binding protein (Homo sapiens) (Q92793 2-2442 limits assumed): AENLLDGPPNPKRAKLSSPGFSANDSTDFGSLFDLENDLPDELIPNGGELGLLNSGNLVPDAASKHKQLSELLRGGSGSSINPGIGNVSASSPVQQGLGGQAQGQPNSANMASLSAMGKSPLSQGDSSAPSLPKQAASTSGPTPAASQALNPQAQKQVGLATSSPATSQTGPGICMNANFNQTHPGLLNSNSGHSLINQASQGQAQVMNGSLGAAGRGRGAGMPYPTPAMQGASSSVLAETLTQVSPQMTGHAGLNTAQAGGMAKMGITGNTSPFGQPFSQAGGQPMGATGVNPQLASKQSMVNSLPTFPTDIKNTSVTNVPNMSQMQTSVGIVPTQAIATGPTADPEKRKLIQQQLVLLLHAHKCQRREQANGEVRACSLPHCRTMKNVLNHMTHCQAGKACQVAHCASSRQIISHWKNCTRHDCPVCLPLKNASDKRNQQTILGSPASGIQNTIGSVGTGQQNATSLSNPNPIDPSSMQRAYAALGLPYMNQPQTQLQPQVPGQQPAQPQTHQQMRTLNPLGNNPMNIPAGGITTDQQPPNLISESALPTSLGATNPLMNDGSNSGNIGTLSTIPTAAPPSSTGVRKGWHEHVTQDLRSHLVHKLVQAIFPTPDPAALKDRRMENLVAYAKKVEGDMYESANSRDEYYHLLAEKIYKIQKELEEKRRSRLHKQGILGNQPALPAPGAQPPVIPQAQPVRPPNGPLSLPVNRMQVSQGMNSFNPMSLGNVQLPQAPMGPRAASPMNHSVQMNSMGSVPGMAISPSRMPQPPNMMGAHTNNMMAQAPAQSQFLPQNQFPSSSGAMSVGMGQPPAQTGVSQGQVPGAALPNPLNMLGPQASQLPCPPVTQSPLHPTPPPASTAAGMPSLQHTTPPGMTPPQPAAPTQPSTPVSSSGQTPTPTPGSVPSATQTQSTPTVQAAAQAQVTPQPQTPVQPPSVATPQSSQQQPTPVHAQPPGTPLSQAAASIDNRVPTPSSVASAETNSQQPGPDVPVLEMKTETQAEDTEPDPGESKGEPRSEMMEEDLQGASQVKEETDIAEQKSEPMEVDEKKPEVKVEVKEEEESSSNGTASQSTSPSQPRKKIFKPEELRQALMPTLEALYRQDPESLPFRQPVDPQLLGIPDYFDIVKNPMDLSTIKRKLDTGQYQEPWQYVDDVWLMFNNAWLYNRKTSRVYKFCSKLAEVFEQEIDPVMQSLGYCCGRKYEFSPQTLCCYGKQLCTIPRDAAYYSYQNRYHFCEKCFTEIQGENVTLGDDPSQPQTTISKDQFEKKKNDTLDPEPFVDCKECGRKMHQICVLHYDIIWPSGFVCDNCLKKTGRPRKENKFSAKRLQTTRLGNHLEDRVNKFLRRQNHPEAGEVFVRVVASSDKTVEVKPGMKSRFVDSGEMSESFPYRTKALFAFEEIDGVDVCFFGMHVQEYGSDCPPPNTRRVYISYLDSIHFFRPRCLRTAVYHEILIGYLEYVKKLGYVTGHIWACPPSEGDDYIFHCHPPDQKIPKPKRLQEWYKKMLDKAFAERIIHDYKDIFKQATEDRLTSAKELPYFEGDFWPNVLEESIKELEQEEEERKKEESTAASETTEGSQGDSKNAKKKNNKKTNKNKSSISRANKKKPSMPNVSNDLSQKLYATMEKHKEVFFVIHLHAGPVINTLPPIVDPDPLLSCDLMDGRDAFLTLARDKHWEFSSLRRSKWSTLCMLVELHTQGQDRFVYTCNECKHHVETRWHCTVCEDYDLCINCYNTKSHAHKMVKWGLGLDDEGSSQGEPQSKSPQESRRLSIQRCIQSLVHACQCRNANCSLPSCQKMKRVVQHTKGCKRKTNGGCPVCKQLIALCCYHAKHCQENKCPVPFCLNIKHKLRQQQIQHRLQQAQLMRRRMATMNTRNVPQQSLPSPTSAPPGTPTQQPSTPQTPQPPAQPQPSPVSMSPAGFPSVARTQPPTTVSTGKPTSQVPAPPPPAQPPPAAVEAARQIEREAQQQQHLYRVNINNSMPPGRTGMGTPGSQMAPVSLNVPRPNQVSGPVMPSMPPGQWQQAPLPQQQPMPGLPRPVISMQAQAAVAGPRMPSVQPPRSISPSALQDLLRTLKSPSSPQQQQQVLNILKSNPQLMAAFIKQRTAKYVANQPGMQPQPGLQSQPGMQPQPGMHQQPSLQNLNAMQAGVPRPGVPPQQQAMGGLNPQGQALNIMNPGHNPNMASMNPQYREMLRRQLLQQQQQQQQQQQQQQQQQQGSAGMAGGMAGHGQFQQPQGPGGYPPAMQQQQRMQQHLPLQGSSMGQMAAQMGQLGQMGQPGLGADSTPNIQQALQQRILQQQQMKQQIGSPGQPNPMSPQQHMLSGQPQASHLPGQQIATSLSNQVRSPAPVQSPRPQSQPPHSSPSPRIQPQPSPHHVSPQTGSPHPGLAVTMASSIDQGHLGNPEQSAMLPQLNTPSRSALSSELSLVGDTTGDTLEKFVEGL

[5] = Clearance in CD1 mouse blood at 1.4 mg/kg/hr, iv measured upto 24 hrs by LC-MS/MS analysis
[6] = biological target: T1, Bromodomain-containing protein 4; experiment: Binding affinity to BRD4 (unknown origin) assessed as change in melting temperature
Cytochrome P450 3A4 [7] = biological target: T2, Cytochrome P450 3A4 (Homo sapiens, UniProt P08684); experiment: Inhibition of recombinant human CYP3A4 expressed in Escherichia coli using VR as probe substrate incubated for 15 to 60 mins by fluorometric assay; format: ADME
T2 sequence (P08684 whole entry): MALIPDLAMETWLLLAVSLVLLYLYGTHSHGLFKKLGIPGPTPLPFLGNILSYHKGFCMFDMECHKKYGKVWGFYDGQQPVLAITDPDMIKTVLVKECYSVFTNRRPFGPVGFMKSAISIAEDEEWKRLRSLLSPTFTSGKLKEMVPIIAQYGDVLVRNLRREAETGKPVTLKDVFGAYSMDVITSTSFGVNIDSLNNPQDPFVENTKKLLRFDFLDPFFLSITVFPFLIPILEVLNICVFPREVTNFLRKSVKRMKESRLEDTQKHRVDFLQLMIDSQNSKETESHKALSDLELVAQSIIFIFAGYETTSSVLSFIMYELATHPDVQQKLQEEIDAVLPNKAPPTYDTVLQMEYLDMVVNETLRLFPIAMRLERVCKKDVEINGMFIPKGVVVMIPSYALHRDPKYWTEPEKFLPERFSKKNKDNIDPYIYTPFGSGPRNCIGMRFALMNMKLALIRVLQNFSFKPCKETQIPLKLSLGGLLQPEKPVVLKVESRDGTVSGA
Outline: (§2)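 Recombinant human CYPs coexpressed with NADPH reductase in E. coli bactosomes (0.1 mg protein/mL); profluorescent substrates ER (1A2), BMC (2C19), MMC (2D6), VividGreen or VividRed (3A4).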

[8] = Total blood clearance in Wistar Han rat at 1 mg/kg/hr, iv measured upto 26 hrs by LC-MS/MS analysis relative to hepatic blood flow; format: ADME, organism-based; settings: in vivo
[9] = biological target: Bromodomain-containing protein 4 (Homo sapiens, UniProt O60885, Y390A); experiment: Displacement of Alexa Fluor 647 labelled ligand from recombinant human N-terminal 6His-tagged BRD4-BD1 Y390A mutant (1 to 477 residue) expressed in Escherichia coli incubated for 30 mins by TR-FRET assay
[10] = Metabolic stability in mouse hepatocytes assessed as intrinsic clearance per g liver tissue at 0.5 uM measured upto 120 mins by LC-MS/MS analysis; format: ADME, cell-based, Hepatocyte; settings: 2 h
Outline: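 Cryopreserved mouse hepatocytes at 0.7 million cells/mL in Williams Medium E, compound 0.5 μM final (also repeated at 0.05 μM), 37 °C. […] No-cell and no-compound controls.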

[11] = human, hepatocytes, 2 h, 0.5 µM
Cytochrome P450 2C9 = Cytochrome P450 2C9 (Homo sapiens, UniProt P11712)
Sequence of Cytochrome P450 2C9 (P11712 whole entry): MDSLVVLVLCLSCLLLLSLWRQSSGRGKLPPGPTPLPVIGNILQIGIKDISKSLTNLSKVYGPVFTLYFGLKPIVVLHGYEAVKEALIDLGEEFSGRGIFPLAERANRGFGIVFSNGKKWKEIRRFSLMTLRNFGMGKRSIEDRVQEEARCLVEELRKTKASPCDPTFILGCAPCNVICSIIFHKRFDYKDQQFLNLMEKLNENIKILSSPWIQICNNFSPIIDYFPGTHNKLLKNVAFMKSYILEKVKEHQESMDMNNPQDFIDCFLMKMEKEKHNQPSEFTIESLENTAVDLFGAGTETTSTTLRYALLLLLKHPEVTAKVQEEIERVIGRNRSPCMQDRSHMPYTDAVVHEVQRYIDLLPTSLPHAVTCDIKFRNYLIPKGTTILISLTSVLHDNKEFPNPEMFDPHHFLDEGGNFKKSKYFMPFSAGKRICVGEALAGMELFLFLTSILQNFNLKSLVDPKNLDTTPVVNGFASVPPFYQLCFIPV

[12] = Half life in CD1 mouse at 1 mg/kg/hr, iv measured upto 24 hrs by LC-MS/MS analysis; format: ADME, organism-based; settings: in vivo
Outline: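 Surgically cannulated male CD1 mice (n = 3), 1 h iv infusion via jugular vein at 1 mg/kg/h (0.2 mg/mL in 2% DMSO/98% 10% Kleptose HPB in saline, 5 mL/kg/h). Tail-vein blood to 24 h plus terminal cardiac sample at 26 h; LC-MS/MS, LLQ 5 ng/mL. Mean ± SD.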

Cytochrome P450 3A4 [13] = biological target: T2, Cytochrome P450 3A4; experiment: Inhibition of recombinant human CYP3A4 expressed in Escherichia coli using VG as probe substrate incubated for 15 to 60 mins by fluorometric assay; format: ADME
[14] = dog, hepatocytes, 2 h, 0.5 µM
[15] = Oral bioavailability in Beagle dog at 3 mg/kg measured upto 24 hrs by HPLC-MS/MS analysis; settings: in vivo
[16] = rat, hepatocytes, 2 h, 0.5 µM
Cytochrome P450 1A2 = biological target: T3, Cytochrome P450 1A2 (Homo sapiens, UniProt P05177); experiment: Inhibition of recombinant human CYP1A2 expressed in Escherichia coli using ER as probe substrate incubated for 15 to 60 mins by fluorometric assay; format: ADME; outline: as §2
T3 sequence (P05177 whole entry): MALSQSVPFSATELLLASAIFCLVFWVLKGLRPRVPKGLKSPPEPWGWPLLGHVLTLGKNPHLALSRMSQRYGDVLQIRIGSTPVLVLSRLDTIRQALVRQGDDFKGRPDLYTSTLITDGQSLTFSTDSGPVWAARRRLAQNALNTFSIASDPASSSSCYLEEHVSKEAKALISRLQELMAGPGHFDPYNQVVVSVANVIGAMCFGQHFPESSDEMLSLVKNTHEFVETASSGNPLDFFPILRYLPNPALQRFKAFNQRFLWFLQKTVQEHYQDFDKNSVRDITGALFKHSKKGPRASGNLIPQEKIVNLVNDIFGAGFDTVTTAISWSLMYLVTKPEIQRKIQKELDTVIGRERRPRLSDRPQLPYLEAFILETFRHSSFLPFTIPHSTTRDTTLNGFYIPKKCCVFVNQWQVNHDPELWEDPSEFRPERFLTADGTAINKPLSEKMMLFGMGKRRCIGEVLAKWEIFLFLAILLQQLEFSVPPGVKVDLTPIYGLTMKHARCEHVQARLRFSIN

[17] = Half life in Wistar Han rat at 1 mg/kg/hr, iv measured upto 26 hrs by LC-MS/MS analysis; format: ADME, organism-based; settings: in vivo
[18] = Total blood clearance in Beagle dog at 1 mg/kg/hr, iv measured upto 28 hrs by LC-MS/MS analysis relative to hepatic blood flow; format: ADME, organism-based, Canis lupus familiaris; settings: in vivo
[19] = Oral bioavailability in Wistar Han rat at 3 mg/kg measured upto 24 hrs by HPLC-MS/MS analysis; settings: in vivo
[20] = biological target: T1, Bromodomain-containing protein 4; experiment: Inhibition of BRD4 in human PBMC assessed as reduction in LPS-induced IL-6 secretion incubated for 18 to 24 hrs by MSD assay
[21] = Tmax in Wistar Han rat at 1 mg/kg, po measured upto 24 hrs by HPLC-MS/MS analysis; format: ADME, organism-based; settings: in vivo; outline: as §1
[22] = biological target: T1, Bromodomain-containing protein 4; experiment: Binding affinity to BRD4 (unknown origin) by ITC assay
[23] = AUC(0 to t) in Wistar Han rat at 1 mg/kg, po measured upto 24 hrs by HPLC-MS/MS analysis; format: ADME, organism-based; set-up: route oral, dose 1 mg/kg, time <=24; settings: in vivo; outline: as §1
[24] = Cmax in Beagle dog at 5 mg/kg, po measured upto 24 hrs by HPLC-MS/MS analysis; format: ADME, organism-based, Canis lupus familiaris; set-up: route oral, dose 5 mg/kg, time <=24; settings: in vivo; outline: as §1
[25] = Passive permeability in MDCK cells; format: ADME, cell-based, Canis lupus familiaris; settings: dog, read-out: permeability
[26] = biological target: CREB-binding protein (Homo sapiens) (UniProt Q92793); experiment: Binding affinity to CBP (unknown origin) by ITC assay
[27] = AUC(0 to t) in Beagle dog at 5 mg/kg, po measured upto 24 hrs by HPLC-MS/MS analysis; format: ADME, organism-based, Canis lupus familiaris; set-up: route oral, dose 5 mg/kg, time <=24; settings: in vivo; outline: as §1

## COC[C@@H](C)n1c(C2CCOCC2)nc2cnc3cc(-c4c(C)noc4C)c(OC)cc3c21
[1]
  Cmax: 125 ng/mL
[2]
  Vd: 2.2 L/kg
[3]
  IC50: 316 nM
[4]
  ΔTm: 3.4 °C
[5]
  clearance: 23 mL/min/kg
[6]
  ΔTm: 9.9 °C
Cytochrome P450 3A4 [7]
  IC50: > 50000 nM
[8]
  CLH: 22%
[9]
  IC50: 39.8 nM
[10]
  CLint: < 0.86 mL/min/g liver
[11]
  CLint: < 0.86 mL/min/g liver
Cytochrome P450 2C9
  IC50: > 50000 nM
[12]
  half-life: 1.2 h
Cytochrome P450 3A4 [13]
  IC50: 25100 nM
[14]
  CLint: 2.4 mL/min/g liver
[15]
  F: 31%
[16]
  CLint: < 0.86 mL/min/g liver
Cytochrome P450 1A2
  IC50: > 50000 nM
[17]
  half-life: 1.4 h
[18]
  CLH: 68%
[19]
  bioavailability: 74%
[20]
  IC50: 100 nM
[21]
  Tmax: 1 h
[22]
  Activity: 47.5 nM
[23]
  AUC(0-t) at 24 h: 467 ng·h/mL
[24]
  Cmax: 177 ng/mL
[25]
  Papp: 34.6 ×10⁻⁶ cm/s
[26]
  Activity: 1730 nM
[27]
  AUCt: 367 ng·h/mL
